{
  "source": "paper PMC9979192",
  "about": "(Acta Pharmaceutica Sinica. B, 2022)",
  "key": {"[1]": {"system": "primary hepatocytes", "assay": "In vitro cholesterol efflux and Abcg5/8 expression", "format": "cell-based, mouse", "conditions": "3H-cholesterol, 12 h; BA 50 μmol/L", "in_short": "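For Abcg5/Abcg8 mRNA, primary mouse hepatocytes were treated 24 h with 50 μmol/L test compound plus 15 μg/mL cholesterol in 420 μg/mL M-β-CD. For efflux, cells were loaded 12 h with 0.5 μCi/mL 3H-cholesterol plus cholesterol, washed, then given 12.5–50 μmol/L compound with 15 μg/mL cholesterol in serum-free medium for 12 h at 37 °C. 3H in medium and NaOH lysate was counted; T0901317 (1 μmol/L) served as positive control.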"}, "[2]": {"system": "HCD mice", "assay": "In vivo cholesterol efflux in HCD mice", "parameters": "species or system C57BL/6J mice", "conditions": "oral 30 mg/kg for 7 days"}, "[3]": {"system": "golden hamsters", "assay": "HFHC diet-induced hyperlipidemia in golden hamsters", "format": "in vivo, golden hamster", "conditions": "2 weeks; 326E 15 and 30 mg/kg, BA 30 mg/kg; vs vehicle"}, "[4]": {"system": "ApoE-/- mice", "assay": "Western diet-induced atherosclerosis in ApoE-/- mice", "format": "in vivo, mouse", "conditions": "24 weeks once daily oral", "in_short": "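Male ApoE−/− mice were started at 6–8 weeks on a high-fat, high-cholesterol diet for 23–24 weeks, with oral compound dosing. Whole aortas were stained with Sudan IV for plaque, and plasma hsCRP was measured. For hepatic cholesterol, liver lipid residue was resuspended in ethanol with 1% Triton X-100 and assayed with commercial kits.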"}, "[5]": {"conditions": "mouse plasma; ref a previous study; cited from earlier work"}, "[6]": {"conditions": "human plasma; ref a previous study; cited from earlier work"}, "[7]": {"conditions": "rat plasma; ref a previous study; cited from earlier work"}, "[8]": {"conditions": "monkey plasma; ref a previous study; cited from earlier work"}, "[9]": {"system": "hypercholesterolemia patients", "conditions": "at 12 weeks, with maximally tolerated statin therapy; cited from earlier work"}, "[10]": {"system": "rhesus monkeys", "assay": "Rhesus monkeys with spontaneous hyperlipidemia, efficacy and safety", "format": "in vivo, rhesus monkey", "conditions": "2 weeks; 326E 20 mg/kg, atorvastatin 2.4 mg/kg"}, "[11]": {"system": "mouse primary hepatocytes", "assay": "In vitro de novo lipogenesis in primary hepatocytes", "format": "cell-based", "conditions": "24 h treatment; compared with BA", "in_short": "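Hepatocytes came from 8–12-week male C57BL/6J mice by Percoll purification and were kept in Hepato ZYME-SFM with 2 mmol/L l-glutamine and antibiotics at 6 × 10^5 cells/well. Treated either 24 h with 0.1 μCi/well [1,2-14C]-acetate during the last 4 h, or 4 h with the label present. 14C in fatty acids and cholesterol was extracted and scintillation-counted, then normalized to DMSO; n = 3–4.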"}, "[12]": {"system": "primary mouse hepatocytes", "assay": "Glucose output", "format": "cell-based", "conditions": "6 h, pyruvate 2 mmol/L and lactate 20 mmol/L; compared to BA", "in_short": "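Primary hepatocytes from male C57BL/6J mice were treated with the test compound for 6 h in gluconeogenic medium with pyruvate (2 mmol/L) and lactate (20 mmol/L), with or without 4.0 mmol/L l-glutamine. Glucose output into the medium was measured and normalized to the DMSO group; n = 4.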"}},
  "note": "Read-outs that look alike come from different tables or passages of the source.",
  "data": [
    {"compound": "CC(C)(CCCCCC(O)CCCCCC(C)(C)C(=O)O)C(=O)O", "note": "[BA, Bempedoic acid]", "values": [
      {"measurement": "cholesterol efflux into the cell culture medium", "setting": "[1]", "value": "markedly promoted cholesterol efflux"},
      {"measurement": "hepatic cholesterol content", "setting": "[2]", "value": "significantly reduced hepatic cholesterol content"},
      {"measurement": "body weight", "setting": "[3]", "value": "significantly decreased"},
      {"measurement": "hepatic cholesterol content reduced compared to vehicle", "setting": "[4]", "value": 37, "unit": "%"},
      {"measurement": "aortic plaques reduced", "setting": "[4]; 326E 15, 30, 60 mg/kg, BA 30 mg/kg", "value": 33.4, "unit": "%"},
      {"measurement": "in vitro plasma protein-binding rate", "setting": "[5]", "value": "95%–98"},
      {"measurement": "in vitro plasma protein-binding rate", "setting": "[6]", "value": "95%–98"},
      {"measurement": "in vitro plasma protein-binding rate", "setting": "[7]", "value": "95%–98"},
      {"measurement": "in vitro plasma protein-binding rate", "setting": "[8]", "value": "95%–98"},
      {"measurement": "placebo-adjusted decrease from baseline in LDL-C", "setting": "[9]", "value": 16.5, "unit": "%"}
    ]},
    {"compound": "CC(C)c1c(C(=O)Nc2ccccc2)c(-c2ccccc2)c(-c2ccc(F)cc2)n1CC[C@@H](O)C[C@@H](O)CC(=O)O", "note": "[atorvastatin, Atorvastatin]", "values": [
      {"measurement": "body weight during treatment", "setting": "[10]", "value": "unchanged"}
    ]},
    {"compound": "CC(C)(CCCCC=CCCCCCC(C)(C)C(=O)O)C(=O)O", "note": "[326F]", "values": [
      {"measurement": "incorporation of [1,2-14C]-acetate into fatty acids and cholesterol", "setting": "[11]", "value": "dose-dependent lipogenesis inhibition"},
      {"measurement": "cumulative glucose production", "setting": "[12]", "value": "reduced with a greater tendency"}
    ]}
  ]
}
